These results are taken from ChEMBL document CHEMBL4619818, “Mining Public Domain Data to Develop Selective DYRK1A Inhibitors” (ACS Med Chem Lett, 2020).

In brackets after ≈: the same amount, converted by molar mass.

Data set [1] concerns the target T1, Dual specificity tyrosine-phosphorylation-regulated kinase 1A (Homo sapiens, UniProt Q13627). Nature of the data set: Inhibition of recombinant human N-terminal Hex-tagged DYRK1A (127 to 485 residues) expressed in Escherichia coli BL21 (DE3) incubated for 1.5 hrs by TR-FRET assay.
Data set [2] concerns the target T1, Dual specificity tyrosine-phosphorylation-regulated kinase 1A. Nature of the data set: Inhibition of DYRK1A (unknown origin) at 1 uM by PanQinase assay relative to control.
For data set [3], the target named is Cyclin-dependent kinase 2 (Homo sapiens) (UniProt P24941). Nature of the data set: Inhibition of CDK2 (unknown origin) at 1 uM by PanQinase assay relative to control.
The target of data set [4] is T1, Dual specificity tyrosine-phosphorylation-regulated kinase 1A. Nature of the data set: Binding affinity to DYRK1A (unknown origin) assessed as dissociation constant measured for 60 to 300 sec by SPR analysis.
Data set [5] can be described thus: Efflux ratio of apparent permeability from basolateral to apical side over apical to basolateral side in dog MDCK-MDR1 cells. Format: ADME, cell-based, Canis lupus familiaris. In outline:
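MDCK cells transfected with human MDR1 gene (Cyprotex assay); permeability coefficient (Papp) measured in both directions, apical to basolateral and basolateral to apical; efflux ratio taken as mean Papp B2A divided by mean Papp A2B.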

Data set [6] is described as follows: Metabolic stability in human liver microsomes assessed as intrinsic clearance. It counts as ADME, Microsome. As to conditions: read-out: CLH. A digest of the protocol: (§1)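 Microsomal incubations with human or rat liver microsomes. Intrinsic clearance given in µL/min/mg; values are the mean of n = 2.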
In general terms: Microsomes from liver hold many membrane-bound enzymes, among them those of drug oxidation.

For data set [7], the target named is Glycogen synthase kinase-3 beta (Homo sapiens) (UniProt P49841). The data set can be described thus: Inhibition of recombinant human full length GSK3beta (1 to 433 residues) expressed in mammalian expression system at 1 uM by DiscoverX competition binding assay relative to control. A digest of the protocol: (§2)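 Competition binding assay with test compound at 1 µM inhibitor concentration. Result expressed as percent inhibition, single determination (n=1). The kinome-wide panel also gave a selectivity score, S-Score(40).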
Glycogen synthase kinase-3 beta (Homo sapiens), sequence (P49841 whole entry, looked up, the tested form may be a part): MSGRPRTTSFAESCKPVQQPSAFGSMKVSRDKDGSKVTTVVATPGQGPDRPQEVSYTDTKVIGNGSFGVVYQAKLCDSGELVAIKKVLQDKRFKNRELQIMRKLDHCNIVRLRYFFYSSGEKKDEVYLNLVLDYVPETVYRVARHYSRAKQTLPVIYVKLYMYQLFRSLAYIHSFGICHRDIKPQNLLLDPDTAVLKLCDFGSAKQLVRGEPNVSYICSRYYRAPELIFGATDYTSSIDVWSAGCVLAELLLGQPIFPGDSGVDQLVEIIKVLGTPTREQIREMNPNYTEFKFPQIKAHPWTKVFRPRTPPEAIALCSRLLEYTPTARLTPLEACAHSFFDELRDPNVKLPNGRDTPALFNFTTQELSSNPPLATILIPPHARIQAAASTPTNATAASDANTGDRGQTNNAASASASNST

A short description of data set [8]: Thermodynamic solubility of compound at pH 6.8. It counts as physicochemical. Conditions: buffer, read-out: Therm_solubility. In outline: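 Thermodynamic (intrinsic) solubility by shake-flask method in PBS buffer at pH 6.8. Reported in mg/mL from a single experiment.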
Data set [9] deals with T2, Dual specificity tyrosine-phosphorylation-regulated kinase 2 (Homo sapiens) (UniProt Q92630).
T2 sequence (whole entry): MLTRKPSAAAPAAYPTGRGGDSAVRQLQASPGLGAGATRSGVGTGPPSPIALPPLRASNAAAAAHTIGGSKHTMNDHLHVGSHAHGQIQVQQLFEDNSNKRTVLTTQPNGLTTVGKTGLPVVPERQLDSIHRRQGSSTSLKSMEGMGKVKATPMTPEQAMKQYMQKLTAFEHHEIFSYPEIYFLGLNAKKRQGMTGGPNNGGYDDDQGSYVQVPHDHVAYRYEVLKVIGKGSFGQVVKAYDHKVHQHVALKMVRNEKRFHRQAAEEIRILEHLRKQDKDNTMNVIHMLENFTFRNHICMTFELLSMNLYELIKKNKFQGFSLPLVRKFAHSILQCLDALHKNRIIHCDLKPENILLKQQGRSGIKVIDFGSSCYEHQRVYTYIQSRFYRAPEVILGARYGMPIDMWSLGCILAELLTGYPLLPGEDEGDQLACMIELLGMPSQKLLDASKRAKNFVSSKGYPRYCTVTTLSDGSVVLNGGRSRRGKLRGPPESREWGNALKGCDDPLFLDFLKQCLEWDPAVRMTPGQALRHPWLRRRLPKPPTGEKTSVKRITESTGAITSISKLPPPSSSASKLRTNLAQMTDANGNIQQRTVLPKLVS
Nature of the data set: Inhibition of recombinant human full length DYRK2 (1 to 528 residues) expressed in mammalian expression system at 1 uM by DiscoverX competition binding assay relative to control. In outline:
as §2

Data set [10] has as its target Dual specificity tyrosine-phosphorylation-regulated kinase 1B (Homo sapiens) (UniProt Q9Y463). The data set can be described thus: Inhibition of recombinant human full length DYRK1B (1 to 629 residues) expressed in bacterial expression system at 1 uM by DiscoverX competition binding assay relative to control. In outline: as §2
Data set [11] in a line: Apparent permeability from apical to basolateral side in dog MDCK-MDR1 cells. It counts as ADME, cell-based, Canis lupus familiaris. In outline:
(§3)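 MDCK cells transfected with human MDR1 gene. Apparent permeability coefficient (Papp, 10^-6 cm/s) measured across the cell layer in each direction, apical to basolateral and basolateral to apical. Mean values reported; efflux ratio taken as Papp B2A / Papp A2B.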

The target of data set [12] is Dual specificity protein kinase CLK1 (Homo sapiens) (UniProt P49759). The data set can be described thus: Inhibition of recombinant human full length CLK1 (1 to 484 residues) expressed in bacterial expression system at 1 uM by DiscoverX competition binding assay relative to control. A digest of the protocol:
as §2

For data set [13], the target named is T1, Dual specificity tyrosine-phosphorylation-regulated kinase 1A. The data set can be described thus: Inhibition of recombinant human DYRK1A (129 to 509 residues) expressed in mammalian expression system at 1 uM by DiscoverX competition binding assay relative to control. A digest of the protocol: as §2
For data set [14], the target named is Cyclin-dependent kinase 2 (Homo sapiens) (UniProt P24941). Nature of the data set: Inhibition of recombinant human full length CDK2 (1 to 298 residues) expressed in bacterial expression system at 1 uM by DiscoverX competition binding assay relative to control. In outline:
as §2

The target in data set [15] is Dual specificity protein kinase CLK3 (Homo sapiens) (UniProt P49761). The data set can be described thus: Inhibition of recombinant human full length CLK3 (1 to 490 residues) expressed in bacterial expression system at 1 uM by DiscoverX competition binding assay relative to control. A digest of the protocol:
as §2

The nature of data set [16]: Metabolic stability in rat liver microsomes assessed as intrinsic clearance. It counts as ADME, Microsome. As to conditions: read-out: CLH. In outline: as §1
The target in data set [17] is Dual specificity protein kinase CLK2 (Homo sapiens) (UniProt P49760). The data set can be described thus: Inhibition of recombinant human partial length CLK2 (144 to 484 residues) expressed in bacterial expression system at 1 uM by DiscoverX competition binding assay relative to control. In outline:
as §2

Data set [18] is described as follows: Apparent permeability from basolateral to apical side in dog MDCK-MDR1 cells. It counts as ADME, cell-based, Canis lupus familiaris. In outline:
as §3

Dual specificity protein kinase CLK1 (Homo sapiens), sequence (P49759 whole entry, looked up, the tested form may be a part): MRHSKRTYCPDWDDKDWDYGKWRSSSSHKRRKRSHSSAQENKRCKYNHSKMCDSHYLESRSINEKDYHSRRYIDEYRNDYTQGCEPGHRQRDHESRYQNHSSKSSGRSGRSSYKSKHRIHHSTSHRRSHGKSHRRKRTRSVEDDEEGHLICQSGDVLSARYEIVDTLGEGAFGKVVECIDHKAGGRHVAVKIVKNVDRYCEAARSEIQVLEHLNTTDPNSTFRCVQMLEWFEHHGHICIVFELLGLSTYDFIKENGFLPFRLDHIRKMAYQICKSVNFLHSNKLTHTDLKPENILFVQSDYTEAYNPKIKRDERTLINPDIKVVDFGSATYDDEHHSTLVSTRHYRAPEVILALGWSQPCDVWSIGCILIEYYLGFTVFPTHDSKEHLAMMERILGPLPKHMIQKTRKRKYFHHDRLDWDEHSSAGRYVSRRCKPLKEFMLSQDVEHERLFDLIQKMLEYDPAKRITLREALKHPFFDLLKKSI
Dual specificity protein kinase CLK2 (Homo sapiens), sequence (P49760 whole entry, looked up, the tested form may be a part): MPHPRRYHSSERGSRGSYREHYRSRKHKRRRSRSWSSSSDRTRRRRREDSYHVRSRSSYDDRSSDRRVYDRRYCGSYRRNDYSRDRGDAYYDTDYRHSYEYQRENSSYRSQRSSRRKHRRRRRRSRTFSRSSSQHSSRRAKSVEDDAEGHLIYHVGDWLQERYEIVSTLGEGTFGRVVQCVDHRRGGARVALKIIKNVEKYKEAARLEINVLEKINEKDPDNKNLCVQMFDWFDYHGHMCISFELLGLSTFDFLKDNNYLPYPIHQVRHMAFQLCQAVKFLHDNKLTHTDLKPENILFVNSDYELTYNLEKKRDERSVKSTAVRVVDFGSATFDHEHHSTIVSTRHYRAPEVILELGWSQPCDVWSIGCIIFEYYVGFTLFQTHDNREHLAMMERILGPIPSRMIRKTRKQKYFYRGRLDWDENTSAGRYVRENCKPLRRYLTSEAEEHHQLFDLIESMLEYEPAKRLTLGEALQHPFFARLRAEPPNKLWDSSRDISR
Dual specificity tyrosine-phosphorylation-regulated kinase 1B (Homo sapiens), sequence (Q9Y463 whole entry, looked up, the tested form may be a part): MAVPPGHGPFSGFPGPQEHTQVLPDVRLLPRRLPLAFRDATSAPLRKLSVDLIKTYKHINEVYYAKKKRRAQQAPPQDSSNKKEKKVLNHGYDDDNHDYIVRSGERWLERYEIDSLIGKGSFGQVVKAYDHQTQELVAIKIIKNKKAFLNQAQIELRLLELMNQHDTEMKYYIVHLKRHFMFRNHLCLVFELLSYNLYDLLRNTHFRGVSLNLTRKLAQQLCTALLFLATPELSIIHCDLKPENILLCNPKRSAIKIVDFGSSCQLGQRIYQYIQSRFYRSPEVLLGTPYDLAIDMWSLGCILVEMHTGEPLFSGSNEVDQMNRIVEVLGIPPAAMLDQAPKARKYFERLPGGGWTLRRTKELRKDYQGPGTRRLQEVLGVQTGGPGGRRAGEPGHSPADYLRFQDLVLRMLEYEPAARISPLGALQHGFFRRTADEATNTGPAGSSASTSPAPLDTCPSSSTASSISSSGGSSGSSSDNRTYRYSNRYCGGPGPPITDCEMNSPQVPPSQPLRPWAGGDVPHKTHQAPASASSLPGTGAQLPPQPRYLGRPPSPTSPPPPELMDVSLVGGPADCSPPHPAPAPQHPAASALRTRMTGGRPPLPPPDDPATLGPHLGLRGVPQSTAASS
Dual specificity protein kinase CLK3 (Homo sapiens), sequence (P49761 whole entry, looked up, the tested form may be a part): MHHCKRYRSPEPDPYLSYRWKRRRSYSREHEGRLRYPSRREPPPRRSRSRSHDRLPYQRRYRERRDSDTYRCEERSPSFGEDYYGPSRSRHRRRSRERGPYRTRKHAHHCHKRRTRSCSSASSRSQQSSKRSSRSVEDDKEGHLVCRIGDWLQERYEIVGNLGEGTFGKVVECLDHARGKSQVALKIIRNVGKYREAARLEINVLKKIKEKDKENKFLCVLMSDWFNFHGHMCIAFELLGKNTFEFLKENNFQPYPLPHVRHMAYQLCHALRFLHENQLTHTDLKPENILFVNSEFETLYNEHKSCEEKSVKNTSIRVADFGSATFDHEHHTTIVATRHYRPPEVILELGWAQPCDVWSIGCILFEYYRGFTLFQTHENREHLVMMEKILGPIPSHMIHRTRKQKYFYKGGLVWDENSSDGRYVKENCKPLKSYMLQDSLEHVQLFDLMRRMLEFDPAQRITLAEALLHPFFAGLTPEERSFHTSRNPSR

What is called IC50 is the concentration that gives 50% inhibition. In the case of `COc1cccc(N(C)c2nccc(-c3cnn4ncccc34)n2)c1`, the IC50 in data set [1] turned out to be 97 nM.

As for `COc1cccc(Nc2nccc(-c3cnn4ncccc34)n2)c1` [PYRAZOLOPYRIDAZINE 1], in [1], the IC50 was found to be 12 nM.

`N#Cc1cccc(Nc2nccc(-c3cnn4ncccc34)n2)c1` [GW778894X]: the half-maximal inhibitory concentration (IC50) in [1] came out at 5 nM.

Consider `Cc1ccccc1Nc1nccc(-c2cnn3ncccc23)n1`, for which, in [1], the concentration for half-maximal inhibition (IC50) was found to be 64 nM.

As usually defined, the inhibition is the drop in the measured response relative to a control, in per cent. On to `c1ccc(Nc2nccc(-c3cnn4ncccc34)n2)cc1`, for which the concentration for half-maximal inhibition (IC50) in [1] amounted to 38 nM. In addition, the figures for the inhibition in data set [2] and in data set [3] were 97% and 98%, respectively.

With `N#Cc1ccc(Nc2nccc(-c3cnn4ncccc34)n2)cc1`, the IC50 in [1] turned out to be 103 nM.

Broadly, the Kd is the equilibrium constant for the complex coming apart. `Cc1cccc(Nc2nccc(-c3cnn4ncccc34)n2)c1`: in [1], the half-maximal inhibitory concentration (IC50) came to 7 nM. Besides, the equilibrium dissociation constant (Kd) in [4] came to 8.9 nM.

On to `CN(c1ccccc1)c1nccc(-c2cnn3ncccc23)n1`, for which the IC50 in data set [1] came out at 186 nM. For the same molecule, the values for the inhibition in data set [2] and in data set [3] were 79% and 33%, respectively.

The term efflux ratio denotes a quotient of directional permeabilities that is used to spot active efflux. One may read the Papp A→B as the apparent permeability from the apical to the basolateral side of a cell layer. As a reminder, the Papp B→A is how fast a substance crosses the layer from the basolateral side. `Cc1cccc(N(C)c2nccc(-c3cnn4ncccc34)n2)c1`: the efflux ratio in data set [5] came to 0.96. Also, the microsomal CLint in data set [6] is 75 µL/min/mg; in data set [16], 805 µL/min/mg. Besides, the inhibition in data set [7] turned out to be 4%; in [9] it was 19%; in [10] it was 0%; in data set [12], 59%; in data set [13], 65%; in data set [14], 12%. Besides, the inhibition in [15] turned out to be 6%; in [17] it was 59%. For the same molecule, the IC50 in data set [1] worked out at 76 nM. For the same molecule, the solubility thermodynamic in [8] was found to be 10 µg/mL (≈ 31.6 µM). The Papp A→B in [11] was determined as 20.9 ×10⁻⁶ cm/s. For the same molecule, the basolateral-to-apical permeability (Papp B→A) in data set [18] worked out at 20.1 ×10⁻⁶ cm/s.

Turning to `COc1ccccc1Nc1nccc(-c2cnn3ncccc23)n1`, the IC50 in data set [1] stood at 137 nM.
